Assay results published in ChEMBL document CHEMBL4024770, “Augmentation of Anticancer Drug Efficacy in Murine Hepatocellular Carcinoma Cells by a Peripherally Acting Competitive N-Methyl-d-aspartate (NMDA) Receptor Antagonist” (J Med Chem, 2017).

What was measured:
[1] = tested on: Liver; test: Cmax in mouse liver at 10 mg/kg, ip administered as bolus dose by LC-MS/MS analysis; format: ADME, organism-based; parameters: dose 10 mg/kg, route intraperitoneal; conditions: in vivo
How it was run: (§1)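 Adult male mice (25 ± 5 g) given a single 10 mg/kg i.p. bolus, prepared as a 5.0 mM solution in 0.9% NaCl. Animals were decapitated at five time points between 10 and 240 min. Plasma was precipitated with acetonitrile containing internal standard. Brain and liver were homogenized in water (1:3) and precipitated the same way. Analysis by LC-MS/MS, with AUC0–240, Cmax, tmax, t½β and liver/plasma ratio derived from the concentration-time data.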

[2] = species: Mus musculus; test: Antagonist activity at NMDA receptor in Nras driven p53 deficient mouse HCC cell membranes assessed as potentiation of 1 uM sorafenib-mediated antiproliferative activity by measuring cell viability at 100 uM after 72 hrs by resazurin assay (reference value: […] +/- […]%)
[3] = tested on: Plasma; test: Elimination half life in mouse plasma at 10 mg/kg, ip administered as bolus dose by LC-MS/MS analysis; format: ADME, organism-based; conditions: in vivo; how it was run: as §1
[4] = tested on: Brain; test: Tmax in mouse brain at 10 mg/kg, ip administered as bolus dose by LC-MS/MS analysis; format: ADME, organism-based; conditions: in vivo; how it was run: as §1
[5] = tested on: Brain; test: Drug uptake in mouse brain at 10 mg/kg, ip administered as bolus dose measured at 60 mins by LC-MS/MS analysis; format: ADME, organism-based; conditions: in vivo, 1 h; how it was run: as §1
[6] = tested on: Brain; test: AUC (0 to 240 mins) in mouse brain at 10 mg/kg, ip administered as bolus dose by LC-MS/MS analysis; format: ADME, organism-based; parameters: dose 10 mg/kg, time < 4 hr, route intraperitoneal; conditions: in vivo, 4 h; how it was run: as §1
[7] = Liver to plasma partition coefficient in mouse at 10 mg/kg, ip administered as bolus dose by LC-MS/MS analysis; format: ADME, organism-based; conditions: other tissue; how it was run: as §1

For `Cl.O=C(O)c1cc([C@H]2CCN[C@@H]2C(=O)O)ccc1Cl`, the Cmax [1] was 8.7 nmol/g, the Activity [2] was 33% and the “beta t1/2” value [3] was 30 min. It also gave a Tmax [4] of 30 min, a Drug uptake [5] of 0.1 nmol/g and an AUC [6] of 13 nmol·min/g. The Kp [7] was 0.19.
